According to ChEMBL document CHEMBL1138516, “Synthesis and biophysical characterization of chlorambucil anticancer ether lipid prodrugs” (J Med Chem, 2009):

Legend:
Format in all cases: functional, cell-based
HT-29 [1] = test: Cytotoxicity against human HT-29 cells assessed as cell viability after 48 hrs by MTT assay; conditions: HT-29, 48 h
Method in brief: (§1)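 HT-29 colon and ES-2 ovarian cells were grown in McCoy's 5A with 10% FCS and 1% Pen-Strep, and MT-3 breast cells in RPMI. Cells were seeded at 1 × 10⁴ per well 24 h before dosing. Free drug was given in DMSO/water (final DMSO max 0.5%). Liposomes were diluted in PBS, with lipid content set by phosphorus analysis. Exposure lasted 24 h, then cells were washed and kept 48 h in complete medium.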

HT-29 [2] = test: Cytotoxicity against human HT-29 cells assessed as cell viability after 48 hrs by MTT assay in presence of Agkistrodon piscivorus secreted PLA2; conditions: HT-29, 48 h
Method in brief: (§2)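 These lines follow the same protocol: HT-29 and ES-2 cells in McCoy's 5A with 10% FCS and 1% Pen-Strep, MT-3 cells in RPMI, seeded at 1 × 10⁴ per well 24 h ahead. Liposomal prodrugs in PBS were given with Agkistrodon piscivorus piscivorus venom sPLA₂ at 5 nM final. Exposure lasted 24 h, then cells were washed and given 48 h recovery in complete medium.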

[3] = Cytotoxicity against human MT3 cells assessed as cell viability after 48 hrs by MTT assay; conditions: MT-3, 48 h; method in brief: as §1
[4] = Cytotoxicity against human MT3 cells assessed as cell viability after 48 hrs by MTT assay in presence of Agkistrodon piscivorus secreted PLA2; conditions: MT-3, 48 h; method in brief: as §2
[5] = Cytotoxicity against human ES2 cells assessed as cell viability after 48 hrs by MTT assay; conditions: ES-2, 48 h; method in brief: as §1
[6] = Cytotoxicity against human ES2 cells assessed as cell viability after 48 hrs by MTT assay in presence of Agkistrodon piscivorus secreted PLA2; conditions: ES-2, 48 h; method in brief: as §2

| SMILES | IC50 (HT-29 [1]) | IC50 (HT-29 [2]) | IC50 [3] | IC50 [4] | IC50 [5] | IC50 [6] |
| --- | --- | --- | --- | --- | --- | --- |
| CCCCCCCCCCCCCCCCCCOC[C@H](COP(=O)([O-])OCC[N+](C)(C)C)OC(=O)CCCc1ccc(N(CCCl)CCCl)cc1 | > 200 µM | 32 µM | > 200 µM | 36 µM | – | – |
| O=C(O)CCCc1ccc(N(CCCl)CCCl)cc1 [CHLORAMBUCIL] | 70 µM | – | 95 µM | – | 34 µM | – |
| CCCCCCCCCCCCCCCCCCOC[C@@H](O)COP(=O)([O-])OCC[N+](C)(C)C | 18 µM | – | 35 µM | – | 30 µM | – |
| CCCCCCCCCCCCCCCCCCOC[C@H](COP(=O)(O)OC[C@@H](O)CO)OC(=O)CCCc1ccc(N(CCCl)CCCl)cc1 | > 200 µM | 10 µM | > 200 µM | 36 µM | 97 µM | 8 µM |
